14 compounds from ChEMBL document CHEMBL1128475, “Synthesis, pharmacologic activity, and structure-activity relationships of a series of propafenone-related modulators of multidrug resistance” (1995) can be followed below.

Experiment [1] relates to CCRF-CEM. The experiment can be described thus: The effective dose was measured against P-glycoprotein expressing CCRF-CEM cells in the presence of 5 uM etoposide. The experiment is classed as functional. To be noted: Homo sapiens, read-out: ED50 (the source's name). The method, boiled down:
(§1)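 CCRF-CEM vcr 100 cells (selected stepwise in vincristine; kept in 100 ng/mL vincristine until 1 week before use), RPMI 1640 with 10% FCS. Cytotoxicity of daunomycin or etoposide by MTT reduction, formazan dissolved in 2-propanol/0.04 N HCl, absorbance read. Modifier at 5 μM; six toxin concentrations, triplicate points, ED50 estimated. Reversion potency = toxin ED50 without/with modifier.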

Experiment [2] relates to CCRF-CEM. The experiment can be described thus: The chemosensitizing effect was measured against P-glycoprotein expressing CCRF-CEM cells in the presence of […]. It counts as functional. To be noted: Homo sapiens, read-out: ED50 (the source's name). Summed up:
as §1

For experiment [3], the system named is CCRF-CEM. The experiment can be described thus: The percentage uptake of [3H]daunomycin in resistant CCRF-CEM vcr 100 cells to sensitive CCRF-CEM cells in presence of the compound. The experiment is classed as functional, cell-based. The note with it: Homo sapiens. The method, boiled down:
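Rapid-centrifugation uptake. Resistant CCRF-CEM vcr 100 and sensitive CCRF-CEM cells at 5×10^6 cells/mL in RPMI 1640 with 2% FCS. Modifier (final 5 μM, from 100× DMSO stock) added 10 min before [3H]daunomycin (0.4 μCi/mL; total daunomycin final 1 μmol/L). Sampled at 0–60 min, spun through phthalate oil, pellets solubilized in NaOH/SDS, counted by LSC. Expressed as % of sensitive-cell uptake.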

The subject of experiment [4] is CCRF-CEM. As to the kind of experiment: The reversion potency of compound was measured against P-glycoprotein expressing CCRF-CEM cells and expressed as the ratio of ED50 in the absence and presence […]. The experiment is classed as functional, Homo sapiens.
Experiment [5] has as its system CCRF-CEM. As to the kind of experiment: The effective dose was measured against P-glycoprotein expressing CCRF-CEM cells in the presence of […]. It counts as functional. To be noted: Homo sapiens, read-out: ED50 (the source's name). Summed up:
as §1

Experiment [6] relates to CCRF-CEM. As to the kind of experiment: The reversion potency of compound was measured against P-glycoprotein expressing CCRF-CEM cells and expressed as the ratio of ED50 in the absence and presence of etoposide. The experiment is classed as functional, Homo sapiens. Summed up: as §1

As to `CCN(CC)CC(O)COc1ccccc1C(=O)CCc1ccccc1` (stereo not given), the EC50 in experiment [1] was 3400 nM; in experiment [2], 115 nM. The Uptake in experiment [3] was found to be 68%. For the same compound, in experiment [4], the RP is on record as 12.

As for `COc1ccc(CCN(C)CCCC(C#N)(c2ccc(OC)c(OC)c2)C(C)C)cc1OC` (stereo not given), the EC50 in experiment [1] is 3400 nM; in experiment [5] it was 45 nM. Also, in experiment [3], the Uptake is 79%.

Take `COc1ccc(N2CCN(CC(O)COc3ccccc3C(=O)CCc3ccccc3)CC2)cc1` (stereo not given): the results for the EC50 in experiment [1] and in experiment [2] were 948 nM and 33 nM, respectively. The Uptake in experiment [3] amounted to 96%. Also, the RP in experiment [6] worked out at 3.7; in experiment [4], 42.

Take `CCCNCC(O)COc1ccccc1C(=O)CCc1ccccc1` (stereo not given) [PROPAFENONE]: the EC50 in experiment [2] is 88 nM. For the same compound, the Uptake in experiment [3] amounted to 65%. In addition, the RP in experiment [4] is given as 16.

On to `O=C(CCc1ccccc1)c1ccccc1OCC(O)CN1CCCCC1` (stereo not given), for which the EC50 in experiment [1] was found to be 3300 nM; in experiment [2], 46 nM. Besides, in experiment [3], the Uptake was determined as 83%. Further, the RP amounted to 1.1 in experiment [6] and 30 in experiment [4].

Consider `CCN(CC)CC(O)COc1ccccc1C(=O)c1ccccc1` (stereo not given), for which the EC50 in experiment [2] was 150 nM. In addition, in experiment [4], the RP came out at 9.

`O=C(CCc1ccccc1)c1ccccc1OCC(O)CN1CCOCC1` (stereo not given): the EC50 in experiment [2] was 359 nM. For the same compound, the RP in experiment [4] is reported as 4.

As for `CCCN(C)CC(O)COc1ccccc1C(=O)CCc1ccccc1` (stereo not given), in experiment [2], the EC50 is 55 nM. In experiment [4], the RP is on record as 26.

Take `CCCNCC(O)c1oc2ccccc2c1CCc1ccccc1` (stereo not given): the EC50 in experiment [2] was found to be 198 nM. For the same compound, the RP in experiment [4] is given as 7.

In the case of `Cc1ccccc1N1CCN(CC(O)COc2ccccc2C(=O)CCc2ccccc2)CC1` (stereo not given), the EC50 was determined as 648 nM in experiment [1] and 43 nM in experiment [2]. Further, the Uptake in experiment [3] was determined as 96%. In addition, the RP in experiment [6] stood at 5.4; in experiment [4], 33.

Take `O=C(CCc1ccccc1)c1ccccc1OCC(O)CN1CCN(c2ccc(F)cc2)CC1` (stereo not given): the EC50 in experiment [1] was found to be 1020 nM; in experiment [2], 41 nM. In experiment [3], the Uptake worked out at 92%. Further, the RP in experiment [6] amounted to 3.4; in experiment [4], 34.

In the case of `CC(C)N(CC(O)COc1ccccc1C(=O)CCc1ccccc1)C(C)C` (stereo not given), the EC50 in experiment [2] amounted to 65 nM. The Uptake in experiment [3] stood at 82%. Besides, the RP in experiment [4] turned out to be 22.

For `O=C(CCc1ccccc1)c1ccccc1OCC(O)CN1CCCC1` (stereo not given), the EC50 in experiment [2] turned out to be 70 nM. Moreover, in experiment [4], the RP was found to be 20.

For `CC(=O)c1ccccc1OCC(O)CN1CCCCC1` (stereo not given), the EC50 in experiment [2] was 770 nM. Moreover, the RP in experiment [4] came out at 2.
